From ChEMBL document CHEMBL1154853, “New 1,3-oxazolo[4,5-c]quinoline derivatives: synthesis and evaluation of antibacterial and antituberculosis properties” (2010)
≈ marks a conversion by molar mass, not a printed value. Where “and” joins values, the source holds several entries; their conditions need not be identical. Identical values can stand only once.

Tests used:
Format in all cases: functional
Klebsiella pneumoniae [1] = assay: Antimicrobial activity against Klebsiella pneumoniae after 16 to 18 hrs by serial dilution method
How it was run: (§1)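 Tube broth dilution: serial drug dilutions in Mueller Hinton broth, pH adjusted to 5.0 with phosphate buffer. A standardized bacterial suspension was inoculated and incubated 16-18 h at 37 °C. MIC was read as the lowest drug concentration with no visible growth. Ciprofloxacin served as the reference.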

Escherichia coli [2] = assay: Antimicrobial activity against Escherichia coli […] after 16 to 18 hrs by serial dilution method; how it was run: as §1
Staphylococcus aureus [3] = assay: Antimicrobial activity against Staphylococcus aureus […] at MIC after 3 to 4 days by disc diffusion method
[4] = test system: Mycobacterium tuberculosis; assay: Antitubercular activity against Mycobacterium tuberculosis H37Rv after 24 hrs by broth microdilution method
How it was run: (§2)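 M. tuberculosis H37Rv grown in Middlebrook 7H9 with 10% OADC, diluted to McFarland 1, 50 µl added to 150 µl fresh medium. Compounds from 2 mg/mL DMF stocks tested at 1, 10 and 100 µg/mL; DMF-only controls. 7 days at 37 °C, then 0.01% resazurin added with 24 h further incubation. MIC = lowest concentration preventing blue-to-pink change.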

Klebsiella pneumoniae [5] = assay: Antimicrobial activity against Klebsiella pneumoniae at MIC after 3 to 4 days by disc diffusion method
[6] = test system: Mycobacterium tuberculosis; assay: Antitubercular activity against Mycobacterium tuberculosis H37Rv at MIC after 24 hrs by broth microdilution method; how it was run: as §2
Pseudomonas aeruginosa [7] = assay: Antimicrobial activity against Pseudomonas aeruginosa ATTC 27853 at MIC after 3 to 4 days by disc diffusion method
Escherichia coli [8] = assay: Antimicrobial activity against Escherichia coli […] at MIC after 3 to 4 days by disc diffusion method
Staphylococcus aureus [9] = assay: Antimicrobial activity against Staphylococcus aureus […] after 16 to 18 hrs by serial dilution method; how it was run: as §1
Pseudomonas aeruginosa [10] = assay: Antimicrobial activity against Pseudomonas aeruginosa ATTC 27853 after 16 to 18 hrs by serial dilution method; how it was run: as §1

SMILES | MIC (Klebsiella pneumoniae [1]) | MIC (Escherichia coli [2]) | diameter of the inhibition zone (DIZ) (Staphylococcus aureus [3]) | MIC [4] | diameter of the inhibition zone (DIZ) (Klebsiella pneumoniae [5]) | inhibition (INH) [6] | diameter of the inhibition zone (DIZ) (Pseudomonas aeruginosa [7]) | diameter of the inhibition zone (DIZ) (Escherichia coli [8]) | MIC (Staphylococcus aureus [9]) | MIC (Pseudomonas aeruginosa [10])
O=C(Nc1ccc(F)cc1)Nc1c(-c2ccc(F)cc2)nc2ccccc2c1O | 6.25 µg/mL (≈ 16 µM) | 6.25 µg/mL (≈ 16 µM) | 18 mm | 10 µg/mL (≈ 25.6 µM) | 16 mm | 95% | 17 mm | 24 mm | 6.25 µg/mL (≈ 16 µM) | 6.25 µg/mL (≈ 16 µM)
Fc1cccc(-c2nc3ccccc3c3oc(NCc4ccccc4)nc23)c1 | 6.25 µg/mL (≈ 16.9 µM) | 6.25 µg/mL (≈ 16.9 µM) | 22 mm | 1 µg/mL (≈ 2.71 µM) | 18 mm | 99% | 19 mm | 23 mm | 6.25 µg/mL (≈ 16.9 µM) | 6.25 µg/mL (≈ 16.9 µM)
O=C(NCc1ccccc1)Nc1c(-c2ccc(F)cc2)nc2ccccc2c1O | 50 µg/mL (≈ 129 µM) | 50 µg/mL (≈ 129 µM) | 16 mm | 10 µg/mL (≈ 25.8 µM) | <10 mm | 95% | <10 mm | <10 mm | 6.25 µg/mL (≈ 16.1 µM) | 50 µg/mL (≈ 129 µM)
CCCCCNC(=O)Nc1c(-c2ccc(F)cc2)nc2ccccc2c1O | 50 µg/mL (≈ 136 µM) | 6.25 µg/mL (≈ 17 µM) | <10 mm | > 100 µg/mL | <10 mm | 0% | <10 mm | 20 mm | 50 µg/mL (≈ 136 µM) | 50 µg/mL (≈ 136 µM)
O=C(Nc1cccc(Cl)c1)Nc1c(-c2ccc(F)cc2)nc2ccccc2c1O | 6.25 µg/mL (≈ 15.3 µM) | 6.25 µg/mL (≈ 15.3 µM) | 18 mm | 10 µg/mL (≈ 24.5 µM) | 20 mm | 95% | 20 mm | 22 mm | 6.25 µg/mL (≈ 15.3 µM) | 6.25 µg/mL (≈ 15.3 µM)
CCCCCNc1nc2c(-c3cccc(F)c3)nc3ccccc3c2o1 | 12.5 µg/mL (≈ 35.8 µM) | 6.25 µg/mL (≈ 17.9 µM) | 11 mm | 10 µg/mL (≈ 28.6 µM) | 12 mm | 95% | 14 mm | 24 mm | 12.5 µg/mL (≈ 35.8 µM) | 12.5 µg/mL (≈ 35.8 µM)
Fc1ccc(Nc2nc3c(-c4cccc(F)c4)nc4ccccc4c3o2)cc1 | 6.25 µg/mL (≈ 16.7 µM) | 6.25 µg/mL (≈ 16.7 µM) | 22 mm | 1 µg/mL (≈ 2.68 µM) | 19 mm | 99% | 25 mm | 25 mm | 6.25 µg/mL (≈ 16.7 µM) | 6.25 µg/mL (≈ 16.7 µM)
COc1ccccc1NC(=O)Nc1c(-c2ccc(F)cc2)nc2ccccc2c1O | 6.25 µg/mL (≈ 15.5 µM) | 6.25 µg/mL (≈ 15.5 µM) | 17 mm | 1 µg/mL (≈ 2.48 µM) | 19 mm | 99% | 16 mm | 21 mm | 6.25 µg/mL (≈ 15.5 µM) | 6.25 µg/mL (≈ 15.5 µM)
O=C(Nc1ccc(F)cc1)Nc1c(-c2cccc(F)c2)nc2ccccc2c1O | 6.25 µg/mL (≈ 16 µM) | 6.25 µg/mL (≈ 16 µM) | 20 mm | 10 µg/mL (≈ 25.6 µM) | 16 mm | 95% | 19 mm | 21 mm | 6.25 µg/mL (≈ 16 µM) | 6.25 µg/mL (≈ 16 µM)
O=C(NCCc1ccccc1)Nc1c(-c2cccc(F)c2)nc2ccccc2c1O | 50 µg/mL (≈ 125 µM) | 50 µg/mL (≈ 125 µM) | <10 mm | > 100 µg/mL | <10 mm | 0% | <10 mm | <10 mm | 50 µg/mL (≈ 125 µM) | 50 µg/mL (≈ 125 µM)
Cc1cc(C)cc(NC(=O)Nc2c(-c3ccc(F)cc3)nc3ccccc3c2O)c1 | 50 µg/mL (≈ 125 µM) | 50 µg/mL (≈ 125 µM) | <10 mm | > 100 µg/mL | <10 mm | 0% | <10 mm | <10 mm | 50 µg/mL (≈ 125 µM) | 50 µg/mL (≈ 125 µM)
O=C(NCc1ccccc1)Nc1c(-c2cccc(F)c2)nc2ccccc2c1O | 6.25 µg/mL (≈ 16.1 µM) | 6.25 µg/mL (≈ 16.1 µM) | 18 mm | 10 µg/mL (≈ 25.8 µM) | 18 mm | 95% | 20 mm | 21 mm | 6.25 µg/mL (≈ 16.1 µM) | 6.25 µg/mL (≈ 16.1 µM)
O=C(Nc1ccccc1)Nc1c(-c2cccc(F)c2)nc2ccccc2c1O | 6.25 µg/mL (≈ 16.7 µM) | 6.25 µg/mL (≈ 16.7 µM) | 17 mm | 10 µg/mL (≈ 26.8 µM) | 20 mm | 95% | 18 mm | 20 mm | 6.25 µg/mL (≈ 16.7 µM) | 6.25 µg/mL (≈ 16.7 µM)
N#Cc1cccc(NC(=O)Nc2c(-c3cccc(F)c3)nc3ccccc3c2O)c1 | 6.25 µg/mL (≈ 15.7 µM) | 6.25 µg/mL (≈ 15.7 µM) | 19 mm | > 100 µg/mL | 18 mm | 0% | 19 mm | 23 mm | 6.25 µg/mL (≈ 15.7 µM) | 6.25 µg/mL (≈ 15.7 µM)
CCCCCNC(=O)Nc1c(-c2cccc(F)c2)nc2ccccc2c1O | 12.5 µg/mL (≈ 34 µM) | 6.25 µg/mL (≈ 17 µM) | 12 mm | > 100 µg/mL | 12 mm | 0% | 11 mm | 22 mm | 12.5 µg/mL (≈ 34 µM) | 12.5 µg/mL (≈ 34 µM)
COc1ccccc1NC(=O)Nc1c(-c2cccc(F)c2)nc2ccccc2c1O | 6.25 µg/mL (≈ 15.5 µM) | 6.25 µg/mL (≈ 15.5 µM) | 19 mm | 1 µg/mL (≈ 2.48 µM) | 19 mm | 99% | 18 mm | 22 mm | 6.25 µg/mL (≈ 15.5 µM) | 6.25 µg/mL (≈ 15.5 µM)
CSc1ccc(NC(=O)Nc2c(-c3cccc(F)c3)nc3ccccc3c2O)cc1 | 50 µg/mL (≈ 119 µM) | 6.25 µg/mL (≈ 14.9 µM) | <10 mm | > 100 µg/mL | <10 mm | 0% | <10 mm | 22 mm | 50 µg/mL (≈ 119 µM) | 50 µg/mL (≈ 119 µM)
COc1ccccc1Nc1nc2c(-c3cccc(F)c3)nc3ccccc3c2o1 | 6.25 µg/mL (≈ 16.2 µM) | 6.25 µg/mL (≈ 16.2 µM) | 21 mm | 1 µg/mL (≈ 2.59 µM) | 21 mm | 99% | 21 mm | 24 mm | 6.25 µg/mL (≈ 16.2 µM) | 6.25 µg/mL (≈ 16.2 µM)
CSc1ccc(Nc2nc3c(-c4cccc(F)c4)nc4ccccc4c3o2)cc1 | 6.25 µg/mL (≈ 15.6 µM) | 6.25 µg/mL (≈ 15.6 µM) | 20 mm | 10 µg/mL (≈ 24.9 µM) | 22 mm | 95% | 20 mm | 23 mm | 6.25 µg/mL (≈ 15.6 µM) | 6.25 µg/mL (≈ 15.6 µM)
Fc1cccc(-c2nc3ccccc3c3oc(Nc4ccccc4)nc23)c1 | 6.25 µg/mL (≈ 17.6 µM) | 6.25 µg/mL (≈ 17.6 µM) | 20 mm | 10 µg/mL (≈ 28.1 µM) | 20 mm | 95% | 22 mm | 26 mm | 6.25 µg/mL (≈ 17.6 µM) | 6.25 µg/mL (≈ 17.6 µM)
N#Cc1cccc(Nc2nc3c(-c4cccc(F)c4)nc4ccccc4c3o2)c1 | 12.5 µg/mL (≈ 32.9 µM) | 12.5 µg/mL (≈ 32.9 µM) | 11 mm | > 100 µg/mL | 12 mm | 0% | 14 mm | 16 mm | 12.5 µg/mL (≈ 32.9 µM) | 12.5 µg/mL (≈ 32.9 µM)
O=C(O)c1cn(C2CC2)c2cc(N3CCNCC3)c(F)cc2c1=O [CIPROFLOXACIN] | 6.25 µg/mL (≈ 18.9 µM) |  | 26 mm and 24 mm |  | 25 mm and 22 mm |  | 31 mm and 25 mm | 28 mm and 29 mm |  | 
NNC(=O)c1ccncc1 [ISONIAZID] |  |  |  | 1.5 µg/mL (≈ 10.9 µM) |  | 95% |  |  |  | 
CO[C@H]1/C=C/O[C@@]2(C)Oc3c(C)c(O)c4c(O)c(c(/C=N/N5CCN(C)CC5)c(O)c4c3C2=O)NC(=O)/C(C)=C\C=C\[C@H](C)[C@H](O)[C@@H](C)[C@@H](O)[C@@H](C)[C@H](OC(C)=O)[C@@H]1C [RIFAMPIN] |  |  |  | 0.5 µg/mL (≈ 0.608 µM) |  | 99% |  |  |  | 
